Experimental findings from ChEMBL document CHEMBL1122967 (J Med Chem, 1985) are described below.

Type in all cases: ADME, organism-based
Conditions in all cases: in vivo

The subject of data set [1] is Rattus norvegicus. Briefly: Distribution of [125I]-AC in blood after intravenous administration in rat after 2hours, expressed as percent dose/gram. Put shortly:
(§1)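 Rats received the radioiodinated ligand intravenously and were killed with ether at 1 h or 2 h (six per time point). Organs and brain regions (striatum, cerebellum, thalamus, rest of brain) were sampled and counted. Uptake was calculated as percent injected dose per gram tissue, reported ± SD. The striatum/cerebellum ratio was taken from the regional uptake values.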

Data set [2] deals with Rattus norvegicus. Briefly: Distribution of [125I]AC in striatum after intravenous administration in rat after 2hours, expressed as percent dose/gram. In outline: as §1
Data set [3] relates to Rattus norvegicus. Kind of data set: Distribution of [125I]AC in striatum after intravenous administration in rat after 1hour, expressed as percent dose/gram. In outline: as §1
Data set [4] is filed under the species Rattus norvegicus. Briefly: Ratio of striatum/cerebellum distribution in rat after 1 hr. Put shortly: as §1
Data set [5] relates to Rattus norvegicus. Kind of data set: Distribution of [125I]-AC in thalamus after intravenous administration in rat after 1hour, expressed as percent dose/gram. In outline: as §1
In data set [6] the test system is Rattus norvegicus. Kind of data set: Distribution of [125I]AC in blood after intravenous administration in rat after 1hour, expressed as percent dose/gram. Put shortly:
as §1

In data set [7] the test system is Rattus norvegicus. Kind of data set: Distribution of [125I]-AC in heart after intravenous administration in rat after 2hours, expressed as percent dose/gram. In outline: as §1
The test system of data set [8] is Rattus norvegicus. Briefly: Distribution of [125I]-AC in cerebellum after intravenous administration in rat after 2hours, expressed as percent dose/gram. Put shortly: as §1
The subject of data set [9] is Rattus norvegicus. Kind of data set: Distribution of [125I]AC in cerebellum after intravenous administration in rat after 1hour, expressed as percent dose/gram. In outline: as §1
For data set [10], the system named is Rattus norvegicus. Briefly: Distribution of [125I]AC in rest of the brain after intravenous administration in rat after 2hours, expressed as percent dose/gram. In outline: as §1
The test system of data set [11] is Rattus norvegicus. Kind of data set: Distribution of [125I]AC in rest of the brain after intravenous administration in rat after 1hour, expressed as percent dose/gram. In outline:
as §1

For data set [12], the species on record is Rattus norvegicus. Briefly: Ratio of striatum/cerebellum distribution in rat after 2 hr. In outline:
as §1

Data set [13] concerns Rattus norvegicus. Briefly: Distribution of [125I]AC in thalamus after intravenous administration in rat after 2hours, expressed as percent dose/gram. Put shortly: as §1
In data set [14] the test system is Rattus norvegicus. Kind of data set: Distribution of [125I]AC in heart after intravenous administration in rat after 1hour, expressed as percent dose/gram. Put shortly: as §1
For data set [15], the system named is Rattus norvegicus. Kind of data set: Distribution of [125I]iodoclebopride in cerebellum after intravenous administration in rat after 2hours, expressed as percent dose/gram. In outline: as §1
In data set [16] the test system is Rattus norvegicus. Briefly: Distribution of [125I]iodoclebopride in thalamus after intravenous administration in rat after 1hour, expressed as percent dose/gram. Put shortly:
as §1

Data set [17] deals with Rattus norvegicus. Kind of data set: Distribution of [125I]iodoclebopride in striatum after intravenous administration in rat after 2hours, expressed as percent dose/gram. In outline:
as §1

For data set [18], the system named is Rattus norvegicus. Briefly: Distribution of [125I]iodoclebopride in cerebellum after intravenous administration in rat after 1hour, expressed as percent dose/gram. In outline:
as §1

The test system of data set [19] is Rattus norvegicus. Briefly: Distribution of [125I]iodoclebopride in blood after intravenous administration in rat after 1hour, expressed as percent dose/gram. Put shortly:
as §1

The test system of data set [20] is Rattus norvegicus. Briefly: Distribution of [125I]Iodoclebopride in rest of the brain after intravenous administration in rat after 1hour, expressed as percent dose/gram. Put shortly:
as §1

For data set [21], the system named is Rattus norvegicus. Kind of data set: Distribution of [125I]iodoclebopride in heart after intravenous administration in rat after 2hours, expressed as percent dose/gram. Put shortly:
as §1

The subject of data set [22] is Rattus norvegicus. Kind of data set: Distribution of [125I]iodoclebopride in blood after intravenous administration in rat after 2hours, expressed as percent dose/gram. In outline: as §1
Data set [23] relates to Rattus norvegicus. Kind of data set: Distribution of [125I]iodoclebopride in striatum after intravenous administration in rat after 1hour, expressed as percent dose/gram. In outline: as §1
The test system of data set [24] is Rattus norvegicus. Kind of data set: Distribution of [125I]Iodoclebopride in rest of the brain after intravenous administration in rat after 2hours, expressed as percent dose/gram. In outline: as §1
Data set [25] has as its system Rattus norvegicus. Kind of data set: Distribution of [125I]iodoclebopride in thalamus after intravenous administration in rat after 2hours, expressed as percent dose/gram. Put shortly: as §1
Data set [26] has as its system Rattus norvegicus. Kind of data set: Distribution of [125I]iodoclebopride in heart after intravenous administration in rat after 1hour, expressed as percent dose/gram. Put shortly: as §1

`COc1cc(N)c(I)cc1C(=O)NC1CCN(Cc2ccccc2)CC1`: the Tissue distribution in data set [1] came to 0.29%; in data set [2] it was 0.38%; in [3], 0.5%; in [5], 0.27%; in data set [6] it was 0.33%; in data set [7], 0.3%. Also, the Tissue distribution worked out at 0.23% in data set [8]; 0.26% in [9]; 0.16% in [10]; 0.18% in data set [11]; 0.22% in [13]; 0.35% in data set [14]. Further, the figures for the Ratio in data set [4] and in [12] were 1.92 and 1.65, respectively.

On to `COc1cc(N=[N+]=[N-])c(I)cc1C(=O)NC1CCN(Cc2ccccc2)CC1` [IODOAZIDOCLEBOPRIDE], for which the Tissue distribution in data set [15] was determined as 1.06%; in data set [16], 1.25%; in [17] it was 2.52%; in data set [18] it was 1.13%; in data set [19] it was 0.32%; in [20], 0.78%. Besides, the Tissue distribution in data set [21] turned out to be 1.34%; in data set [22], 0.34%; in data set [23], 2.52%; in [24] it was 0.73%; in data set [25], 1.12%; in data set [26] it was 1.61%. In addition, the Ratio in data set [4] worked out at 2.23; in [12] it was 2.37.
